In ChEMBL document CHEMBL4616673 (J Med Chem, 2020):
pIC50, pKi: −log10 of the molar value. In brackets after ≈: the same amount, converted by molar mass. Activity calls are given as the source filed them. The rule behind the calls is not given here.

Assays:
[1] = Competitive inhibition of Plasmodium falciparum DHODH
HCT-116 = assay: Antiproliferative activity against human HCT116 cells assessed as reduction in cell viability measured after 48 hrs by MTT assay; assay type: functional, cell-based
NAMALVA = assay: Antiproliferative activity against human NAMALWA cells assessed as reduction in cell viability measured after 48 hrs by MTT assay; assay type: functional, cell-based
MCF7 = assay: Antiproliferative activity against human MCF7 cells assessed as reduction in cell viability measured after 48 hrs by MTT assay; assay type: functional, cell-based
A549 = assay: Antiproliferative activity against human A549 cells assessed as reduction in cell viability measured after 48 hrs by MTT assay; assay type: functional, cell-based
A-375 = assay: Antiproliferative activity against human A375 cells assessed as reduction in cell viability measured after 48 hrs by MTT assay; assay type: functional, cell-based
Raji [2] = assay: Antiproliferative activity against human Raji cells assessed as reduction in cell viability measured after 48 hrs by MTT assay; assay type: functional, cell-based
[3] = Solubility of the compound in PBS; assay type: physicochemical
[4] = target: T1, Dihydroorotate dehydrogenase (quinone), mitochondrial (Homo sapiens, UniProt Q02127); assay: Inhibition of human DHODH using dihydroorotate as substrate and CoQ10 as co-substrate preincubated for 30 mins followed by substrate addition by DCIP coupled microplate reader assay
K562 = assay: Antiproliferative activity against human K562 cells assessed as reduction in cell viability measured after 48 hrs by MTT assay; assay type: functional, cell-based
HeLa = assay: Antiproliferative activity against human HeLa cells assessed as reduction in cell viability measured after 48 hrs by MTT assay; assay type: functional, cell-based
[5] = target: T1, Dihydroorotate dehydrogenase (quinone), mitochondrial; assay: Inhibition of recombinant human DHODH expressed in baculovirus infected insect cells using dihydroorotate as substrate and decylubiquinone as co-substrate by 2,6-dichlorophenol-indophenol-coupled spectrophotometric analysis
[6] = Stability of the compound in pH 1 to 7.4 buffer assessed as decrease in compound concentration at 0.01 mg/ml measured up to 24 hrs by LC-MS analysis; assay type: physicochemical; details: read-out: Drug degradation
Outline: (§1)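 Compound at 0.01 mg/mL final in buffer containing 10% acetonitrile at pH 1.0, 4.5, 6.6, 7.4 or 9.0. Held at 37 °C, sampled at 0, 2, 4, 6, 8, 10, 12 and 24 h. Remaining compound by LC-MS.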

Raji [7] = assay: Induction of apoptosis in human Raji cells assessed as necrotic cells at 0.25 uM measured after 48 hrs by Annexin V-FITC staining based flow cytometry (reference value: 0.12 to 0.15 %); assay type: functional
Raji [8] = assay: Induction of apoptosis in human Raji cells assessed as early apoptotic cells at 0.5 uM measured after 48 hrs by Annexin V-FITC staining based flow cytometry (reference value: 2.12 to 2.15 %); assay type: functional
Raji [9] = assay: Induction of apoptosis in human Raji cells assessed as necrotic cells at 1 uM measured after 48 hrs by Annexin V-FITC staining based flow cytometry (reference value: 0.12 to 0.15 %); assay type: functional
Raji [10] = assay: Antitumor activity against human Raji cells xenografted in NOD-SCID nude mouse assessed as tumor growth inhibition at 10 mg/kg/day, po administered 6 days a week for 3 weeks relative to control; assay type: functional
Outline: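 Nude mice given 1 × 10^7 Raji cells s.c. in serum-free medium plus basement membrane matrix. Randomized at 100–200 mm3 tumour volume (n = 6 per group). Oral dosing 6 days/week for 3 weeks. Vehicles: 30 mg/kg/d in 5% NMP/95% PEG400, 10 mg/kg/d in 30% PEG300/70% saline. Volume = ab²/2 every 3 days. TGI from treated vs control volume change, initial to final day.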

[11] = Toxicity in NOD-SCID nude mouse xenografted with human Raji cells assessed as induction of liver damage at 10 mg/kg/day, po administered 6 days a week for 3 weeks and measured post last dose by H and E staining based light microscopic analysis; details: in vivo
[12] = Stability of the compound in pH 9 buffer assessed as decrease in compound concentration at 0.01 mg/ml measured up to 24 hrs by LC-MS analysis; assay type: physicochemical; details: read-out: Drug degradation; outline: as §1
Raji [13] = assay: Induction of apoptosis in human Raji cells assessed as early apoptotic cells at 1 uM measured after 48 hrs by Annexin V-FITC staining based flow cytometry (reference value: 2.12 to 2.15 %); assay type: functional
Raji [14] = assay: Induction of apoptosis in human Raji cells assessed as live cells at 0.25 uM measured after 48 hrs by Annexin V-FITC staining based flow cytometry (reference value: 96.46 to 96.71 %); assay type: functional
[15] = Toxicity in NOD-SCID nude mouse xenografted with human Raji cells assessed as body weight loss at 30 mg/kg/day, po administered 6 days a week for 3 weeks and measured every 3 days during compound dosing; assay type: organism-based; details: in vivo, 10 mg/kg, in the assay text read “10 mg/kg/day” for “30 mg/kg/day”
Raji [16] = assay: Induction of apoptosis in human Raji cells assessed as necrotic cells at 0.5 uM measured after 48 hrs by Annexin V-FITC staining based flow cytometry (reference value: 0.12 to 0.15 %); assay type: functional
Raji [17] = assay: Induction of apoptosis in human Raji cells assessed as live cells at 1 uM measured after 48 hrs by Annexin V-FITC staining based flow cytometry (reference value: 96.46 to 96.71 %); assay type: functional
Raji [18] = assay: Induction of apoptosis in human Raji cells assessed as live cells at 0.5 uM measured after 48 hrs by Annexin V-FITC staining based flow cytometry (reference value: 96.46 to 96.71 %); assay type: functional
Raji [19] = assay: Induction of apoptosis in human Raji cells assessed as early apoptotic cells at 0.25 uM measured after 48 hrs by Annexin V-FITC staining based flow cytometry (reference value: 2.12 to 2.15 %); assay type: functional
Raji [20] = assay: Antiproliferative activity against human Raji cells assessed as inhibition of cell proliferation at 0.156 to 1.250 uM measured after 48 hrs in presence of uridine by MTT assay; assay type: functional, cell-based
Outline: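 Raji cells (ATCC; 10% FBS medium, 37 °C, 5% CO2) seeded at 2-10 × 10^3 cells/well, grown 24 h, then exposed to compound with or without uridine (500 μM) for 48 h. MTT added for 2-4 h; formazan dissolved in 20% acidified SDS overnight; absorbance read at 570 nm. Mean ± SD.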

Raji [21] = assay: Induction of ROS generation in human Raji cells assessed as increase in ROS level measured after 24 hrs by DHE dye based fluorescence microplate reader assay; assay type: functional, cell-based
Outline: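 Raji cells treated 24 h, harvested, stained with 10 μM DHE in pre-warmed PBS for 15 min in the dark. Fluorescence read on a plate reader at ex 510/em 600 nm. Mean ± SD.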

Raji [22] = assay: Cell cycle arrest in human Raji cells assessed as accumulation at S phase at 0.5 uM measured after 24 hrs by propidium iodide/RNase staining based flow cytometry (reference value: 52%); assay type: functional
Raji [23] = assay: Induction of mitochondrial membrane potential loss in human Raji cells measured after 48 hrs by TMRM staining based fluorescence assay; assay type: functional, cell-based
Outline: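 Raji cells treated 48 h (CCCP as positive control), washed in PBS. Incubated with TMRM at 100 nM final for 15 min at 37 °C, fluorescence read at ex 510/em 580 nm. Mean ± SD.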

T1 sequence (Q02127 whole entry): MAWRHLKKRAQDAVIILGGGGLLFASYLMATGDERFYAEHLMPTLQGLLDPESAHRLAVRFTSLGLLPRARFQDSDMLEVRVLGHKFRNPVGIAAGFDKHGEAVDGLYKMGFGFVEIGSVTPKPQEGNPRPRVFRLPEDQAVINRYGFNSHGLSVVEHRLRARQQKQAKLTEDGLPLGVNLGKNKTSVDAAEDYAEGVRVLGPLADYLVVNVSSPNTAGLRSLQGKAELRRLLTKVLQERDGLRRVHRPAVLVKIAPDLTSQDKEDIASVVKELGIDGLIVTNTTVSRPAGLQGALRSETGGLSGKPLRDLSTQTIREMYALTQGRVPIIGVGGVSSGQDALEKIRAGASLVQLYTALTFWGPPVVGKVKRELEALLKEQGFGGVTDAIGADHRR

O=C1C(O)=C([C@H]2CC[C@H](c3ccc(Cl)cc3)CC2)C(=O)c2ccccc21 [ATOVAQUONE]
pKi [1]: 4.57

COC(=O)Cc1cccc(-c2c(F)cc(-n3nnc4c3C(=O)c3ccccc3C4=O)cc2F)c1
pIC50 (HCT-116; Homo sapiens, HCT-116, 48 h): 5.79 | pIC50 (NAMALVA; Homo sapiens, NAMALVA, 48 h): < 5.00 | pIC50 (MCF7; Homo sapiens, MCF7, 48 h): < 5.00 | pIC50 (A549; Homo sapiens, A549, 48 h): < 5.00 | pIC50 (A-375; Homo sapiens, A-375, 48 h): 6.38 | pIC50 (Raji [2]; Homo sapiens, Raji, 48 h): 5.42 | solubility [3]: < 10 µg/mL | pIC50 [4]: 8.34 | pIC50 (K562; Homo sapiens, K562, 48 h): 5.62 | pIC50 (HeLa; Homo sapiens, HeLa, 48 h): < 5.00

O=C1c2ccccc2C(=O)c2c1nnn2-c1cc(F)c(-c2cccc(CO)c2)c(F)c1
pIC50 (HCT-116; Homo sapiens, HCT-116, 48 h): 5.66 | pIC50 (NAMALVA; Homo sapiens, NAMALVA, 48 h): < 5.00 | pIC50 (MCF7; Homo sapiens, MCF7, 48 h): < 5.00 | pIC50 (A549; Homo sapiens, A549, 48 h): < 5.00 | pIC50 (A-375; Homo sapiens, A-375, 48 h): 7.52 | pIC50 (Raji [2]; Homo sapiens, Raji, 48 h): 5.48 | solubility [3]: 14.6 µg/mL (≈ 35 µM) | pIC50 [4]: 8.92 | pIC50 (K562; Homo sapiens, K562, 48 h): < 5.00 | pIC50 (HeLa; Homo sapiens, HeLa, 48 h): < 5.00

O=C1C(O)=C(CC=C(Cl)Cl)C(=O)c2ccccc21
pIC50 [5]: 7.17

Nc1cccc(-c2ccc(-n3nnc4c3C(=O)c3ccccc3C4=O)cc2)c1
pIC50 (HCT-116; Homo sapiens, HCT-116, 48 h): 6.06 | pIC50 (NAMALVA; Homo sapiens, NAMALVA, 48 h): < 5.00 | pIC50 (MCF7; Homo sapiens, MCF7, 48 h): < 5.00 | pIC50 (A549; Homo sapiens, A549, 48 h): < 5.00 | pIC50 (A-375; Homo sapiens, A-375, 48 h): 6.60 | pIC50 (Raji [2]; Homo sapiens, Raji, 48 h): 5.87 | solubility [3]: < 10 µg/mL | pIC50 [4]: 8.51 | pIC50 (K562; Homo sapiens, K562, 48 h): < 5.00 | pIC50 (HeLa; Homo sapiens, HeLa, 48 h): < 5.00

Cc1c(-c2ccc(-c3ccccc3F)cc2)nc2ccc(F)cc2c1C(=O)O [BREQUINAR]
pIC50 (HCT-116; hct-116): 5.39 | degraded at 24 h, 0.01 mg/ml [6]: 6.3 to 12.1% | Activity (Raji [7]): 0.27% | pIC50 (NAMALVA; namalva): < 5.00 | Activity (Raji [8]): 3.56% | Activity (Raji [9]): 0.41% | pIC50 (MCF7; mcf7): < 5.00 | pIC50 (A549; a549): 5.39 | pIC50 (A-375; a-375): 6.23 | TGI (Raji [10]): 74% | Activity [11]: Toxic | degraded at 24 h, 0.01 mg/ml [12]: 75.4% | pIC50 (Raji [2]; raji): 5.64 | Activity (Raji [13]): 2.48% | solubility [3]: 75.2 µg/mL (≈ 200 µM) | Activity (Raji [14]): 93.68% | Activity [15]: Toxic | Activity (Raji [16]): 0.27% | pIC50 (K562; k562): 6.27 | Activity (Raji [17]): 92.06% | pIC50 (HeLa; hela): < 5.00 | Activity (Raji [18]): 91.85% | Activity (Raji [19]): 2.42%

COc1cccc(-c2c(F)cc(-n3nnc4c3C(=O)c3ccccc3C4=O)cc2F)c1
pIC50 (HCT-116; Homo sapiens, HCT-116, 48 h): 6.22 | Activity (Raji [7]): 0.5% | pIC50 (NAMALVA; Homo sapiens, NAMALVA, 48 h): 5.98 | Activity (Raji [8]): 3.43% | inhibition (Raji [20]): inactive | Activity (Raji [9]): 0.39% | pIC50 (MCF7; Homo sapiens, MCF7, 48 h): < 5.00 | pIC50 (A549; Homo sapiens, A549, 48 h): 5.65 | pIC50 (A-375; Homo sapiens, A-375, 48 h): 7.40 | Activity (Raji [21]): Dose-dependent effect | pIC50 (Raji [2]; Homo sapiens, Raji, 48 h): 6.32 | Activity (Raji [13]): 4.24% | solubility [3]: 21.4 µg/mL (≈ 51.3 µM) | Activity (Raji [14]): 91.81% | Activity (Raji [16]): 0.36% | Activity (Raji [22]): 77.98% | pIC50 [4]: 8.05 | Activity (Raji [23]): Dose-dependent effect | pIC50 (K562; Homo sapiens, K562, 48 h): 6.47 | Activity (Raji [17]): 90.1% | pIC50 (HeLa; Homo sapiens, HeLa, 48 h): < 5.00 | Activity (Raji [18]): 91.11% | Activity (Raji [19]): 3.58%

CN(C)c1cccc(-c2c(F)cc(-n3nnc4c3C(=O)c3ccccc3C4=O)cc2F)c1
pIC50 (HCT-116; Homo sapiens, HCT-116, 48 h): 6.39 | pIC50 (NAMALVA; Homo sapiens, NAMALVA, 48 h): < 5.00 | pIC50 (MCF7; Homo sapiens, MCF7, 48 h): < 5.00 | pIC50 (A549; Homo sapiens, A549, 48 h): < 5.00 | pIC50 (A-375; Homo sapiens, A-375, 48 h): 7.70 | pIC50 (Raji [2]; Homo sapiens, Raji, 48 h): 5.67 | solubility [3]: < 10 µg/mL | pIC50 [4]: 9.30 | pIC50 (K562; Homo sapiens, K562, 48 h): < 5.00 | pIC50 (HeLa; Homo sapiens, HeLa, 48 h): 5.69
